Bioassay records as filed in PubChem.
Hits are enriched below; roughly 3.3% of the tested compounds scored in any of these assays.
Arrestin-AP2 inh: inhibitors of beta-arrestin/AP2 binding, primary screen, biochemical, GPCR trafficking, flow cytometry; hit rate 0.31% among 340,000; inhibition, % at 10 µM; FITC-arrestin peptide / GST-AP2 beads; AP2 beta2 appendage carries R879A mutation;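 active = inhibition above a set limit, near 3 SD of compounds lacking own fluorescence, cut at about 54% in these data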;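 note: plate controls were DMSO wells for no effect and 5 µM unlabelled arrestin peptide for full effect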
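Measured by: flow cytometry, FL1 (488/535 nm); Material: AP2 appendage R879A on GSH beads; Evaluation: percent response; Timing: pre-incubation 12 min, peptide binding 1 h, room temperature; Also added: 50 nM FITC-arrestin peptide; Medium: PBS with 0.05% Tween 20 and 0.1% BSA.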
Lipid droplet: inhibitors of hepatocyte lipid droplet formation, primary screen, imaging, high-throughput imaging, BODIPY stain; hit rate 0.4% among 240,000; AML12 mouse hepatocytes, oleate lipid droplets; inhibition, % at 6.5 µM;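 active = lipid droplet intensity inhibited by at least 50%, with more than 500 cells counted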
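Material – AML12 mouse liver cells · Also added – oleate loading, 100 µM · Compound dosing – 6.5 µM single-point dosing · Times – overnight treatment with compound plus oleate · Measured by – fluorescence imaging, 20x objective, two fields per well · Read-out – percent inhibition of filter-corrected integrated lipid droplet intensity per well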
M18AAP inhibitor: PfM18AAP inhibitors, malaria aminopeptidase, primary screen, biochemical, QFRET, recombinant enzyme | M18 aspartyl aminopeptidase (Plasmodium falciparum 3D7) | H-Glu-NHMec fluorogenic cleavage | inhibition, % at 7.35 µM | hit rate 1.2% among 290,000 | AID 1822, 2009;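 active = inhibition above the campaign mean inhibition over all tested compounds plus 3 SD, cut at about 28% in these data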;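 note: 0% = plate median of test compound wells and 100% = 2 mM ZnCl2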
sPLA2-III inh: human group III sPLA2 inhibitors, primary screen, biochemical, QFRET, BODIPY PC-A2 liposome substrate. QFRET BODIPY PC-A2 liposome hydrolysis, fluorescence. inhibition, % at 12.2 µM. hit rate 0.56% among 370,000. AID 743126, 2013;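 active = inhibition above mean plus 3 SD of compounds lying within the high and low control bounds, cut at about 19% in these data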;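 note: 0% = median of test compound wells and 100% = no enzyme DMSO wells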
Target sequence (Q9NZ20 whole entry, looked up): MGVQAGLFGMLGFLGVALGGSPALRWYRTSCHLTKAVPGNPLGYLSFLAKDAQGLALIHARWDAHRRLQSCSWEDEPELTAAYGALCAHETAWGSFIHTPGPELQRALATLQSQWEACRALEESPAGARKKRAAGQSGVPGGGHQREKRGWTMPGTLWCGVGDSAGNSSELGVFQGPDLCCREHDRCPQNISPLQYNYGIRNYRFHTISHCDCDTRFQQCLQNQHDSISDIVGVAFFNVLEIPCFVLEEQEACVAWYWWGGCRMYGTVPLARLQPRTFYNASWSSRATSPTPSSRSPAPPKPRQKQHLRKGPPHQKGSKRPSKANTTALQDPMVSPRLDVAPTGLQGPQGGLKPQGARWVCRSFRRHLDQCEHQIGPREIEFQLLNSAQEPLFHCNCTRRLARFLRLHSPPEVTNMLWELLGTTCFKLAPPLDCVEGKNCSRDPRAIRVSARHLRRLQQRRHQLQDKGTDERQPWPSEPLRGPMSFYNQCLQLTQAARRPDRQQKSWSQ
m5-HT2A agonist: mouse Htr2a agonists via beta-arrestin recruitment, primary screen, cell-based, luminescence | 5-hydroxytryptamine receptor 2A (Mus musculus), P35363 | CHO-K1 mHTR2A beta-arrestin complementation; percent of 30 µM serotonin response | activation, % at 7.6 µM | hit rate 0.66% among 360,000;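 active = activation above a run cutoff, the mean activation of all tested compounds plus 3 SD, cut at about 14% in these data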;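 note: 0% = plate median of compound wells and 100% = 30 µM serotonin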
CendR NRP1 mod: modulators of CendR peptide binding to NRP-1, primary screen, biochemical, fluorescence polarization, uHTS | FAM-RPARPAR peptide binding to NRP-1 | AID 602438, 2012 | inhibition, % at 25 µM | hit rate 0.85% among 360,000;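 active = inhibition or corrected inhibition above about 18%, plus a signal ratio from 0.5 to 1.5, limit read from the data, passing the limit was not always enough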
sPLA2 confirm: human group III sPLA2 inhibitors, confirmation, biochemical, QFRET, triplicate. shares compounds with sPLA2-III inh. recombinant hGIII-sPLA2, BODIPY PC-A2 QFRET fluorescence. inhibition, % at 12.2 µM. hit rate 34% among 2,000;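 active = mean inhibition across triplicates above the hit cutoff set in the earlier primary screen, cut at about 19% in these data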;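 note: 0% = enzyme with DMSO and 100% = DMSO wells lacking enzyme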
BODIPY interf: 535nm fluorescence optical interference, confirmation, artefact control for HGIII-sPLA2 inhibitor project, biochemical, QFRET | inhibition, % at 12.2 µM | shares compounds with sPLA2-III inh | AID 743282, 2014 | hit rate 8.5% among 2,000 | BODIPY FL product fluorescence interference;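 active = average inhibition above the solvent-only control mean plus 3 SD, cut at about 6% in these data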;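 note: 0% = DMSO with substrate plus product and 100% = DMSO with substrate alone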
BODIPY interf DR: 535nm fluorescence optical interference, dose response, artefact control for HGIII-sPLA2 inhibitor project, biochemical, QFRET | shares compounds with sPLA2-III inh | BODIPY FL product fluorescence interference, cell-free | IC50, µM | 240 tested, under 10 active;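 active = IC50 at or below 10 µM; inactive = IC50 above 10 µM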
* marks the source's active call; other numbers are inactive results; . = not tested or not shown.

SMILES | Arrestin-AP2 inh | Lipid droplet | M18AAP inhibitor | sPLA2-III inh | m5-HT2A agonist | CendR NRP1 mod | sPLA2 confirm | BODIPY interf | others
COCCn1ccc2c(OCC(=O)NCc3ccc(C)cc3)cccc2c1=O | 8 | . | . | 11 | 2 | 10 | . | .
CC(Sc1nnc(NCc2ccccc2)s1)C(=O)Nc1ccc2c(c1)C(=O)c1ccccc1C2=O (configuration not stated) | 21 | -3 | 7 | 1 | -1 | 14 | . | .
CC(=O)N1CCN(c2ccc(NCc3ccc(-c4ccc(Br)cc4)o3)cc2)CC1 | 8 | . | . | 20* | -1 | -31 | 20* | -21
CC(=O)NS(=O)(=O)c1ccc(NC(=O)c2ccc(S(=O)(=O)N3CCCC3)cc2)cc1 | 29 | . | . | -4 | 0 | 5 | . | .
Cc1ccc2nc(C)cc(NCCO)c2c1 | 4 | 10 | 0 | 2 | 2 | -12 | . | .
Cc1cccc(N2CN(Cc3cccnc3)CNC2=S)c1 | 19 | -12 | -5 | 19* | 9 | -1 | -4 | -7
CC(C1CC1)N(Cc1ccccc1)C(=S)Nc1cccc(C(F)(F)F)c1 (configuration not stated) | -10 | -14 | -10 | 21* | -3 | 0 | 9 | -6
O=C(/C=C/c1cccnc1)c1ccc(O)cc1 | 20 | -1 | 5 | 22* | 2 | -11 | 4 | -7
COc1cc(/C=C(/C#N)c2nc3ccccc3[nH]2)ccc1OCC(=O)Nc1ccccc1C | 2 | . | -4 | -2 | 6 | -30 | . | .
CC(C)(C)OC(=O)CNC(=O)c1[nH]cnc1C(=O)NC1CCN(C(=O)OC(C)(C)C)CC1 | -2 | 2 | 2 | 5 | . | . | . | .
Cc1cc(C(=O)NCC(=O)OCC(=O)N(C(C)C)C(C)C)ccc1[N+](=O)[O-] | 8 | -1 | -9 | 21* | -3 | 1 | 1 | -9
CCc1c(C)nc2c(-c3ccccc3)c[nH]n2c1=O | -4 | 5 | 10 | 24* | 3 | -3 | 33* | 5 | BODIPY interf DR=>122
CCN(CC)c1ccc(-c2nc3cnccn3c2NC2CCCC2)cc1 | 22 | . | 11 | 21* | 2 | -28 | 27* | -12
COC(=O)C1=C(C)N(Cc2cccc(C(F)(F)F)c2)C(=NCc2cc(OC)c(OC)c(OC)c2)NC1c1cccc(C(F)(F)F)c1 (configuration not stated) | . | . | . | -17 | . | . | . | .
CN(C)S(=O)(=O)c1cccc(NC(=O)COC(=O)CNC(=O)c2cccc([N+](=O)[O-])c2)c1 | -7 | -15 | 0 | 7 | 3 | -9 | . | .
O=C(Cc1ccccc1)Nc1ccc(C(=O)NCC2COc3ccccc3O2)cc1 (configuration not stated) | 27 | 6 | 6 | -8 | -1 | 12 | . | .
CN(C)C(CNC(=O)c1ccc(Br)cc1)c1ccco1 (configuration not stated) | -5 | 3 | 0 | 1 | -13 | 6 | . | .
O=C1CC/C=C\C[C@@H](CC(=O)N(CCO)Cc2ccccc2)C(=O)N2CCC[C@H]2CO1 | 16 | . | . | 1 | -6 | -12 | . | .
CC(C)Oc1ccc(CC2CCC(=O)N(C)C2=O)cc1 (configuration not stated) | 2 | -17 | -1 | 21* | -3 | -4 | 4 | -7
COc1cccc(Sc2ccccc2CN(C)C)c1 | 7 | 1 | -1 | 20* | -3 | -6 | -3 | -19
